Only some compounds are listed: those with a hit (about 2% of all), similar ones and a draw of the others.
LEDGF integ inh: blockers of LEDGF/p75-dependent integrase strand transfer – biochemical, TR-FRET, high throughput, primary screen; TR-FRET IN-LEDGF/p75 DNA integration, Eu/Cy5; inhibition, % at 3.7 µM; hit rate 0.64% among 370,000;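 active = inhibition above the screen-wide mean plus 3 SD, cut at about 13% in these data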;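 note: signal is the Cy5 over europium emission ratio at 671 and 618 nm; 0% = plate median of compound wells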
UHRF1 MBD2 ctr: UHRF1 methylated DNA binding inhibitors, primary screen, counter-screen for MBD2 inhibitor project, biochemical, TR-FRET, human UHRF1, single concentration | E3 ubiquitin-protein ligase UHRF1 (Homo sapiens), Q96T88 | UHRF1 binding to methylated oligo | inhibition, % at 4.4 µM | hit rate 0.75% among 370,000; in the data active = inhibition above about 21%;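 note: UHRF1 SRA domain binding a hemimethylated CpG hairpin DNA probe; 0% = median of test compound wells and 100% = reference inhibitor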
ASAP1 GAP inh: inhibitors of human ASAP1 ArfGAP activity, primary screen, biochemical, fluorescence polarization. ASAP1-stimulated ARF1 GTP hydrolysis, GDP FP detection. hit rate 0.19% among 360,000. Arf-GAP with SH3 domain, ANK repeat and PH domain-containing protein 1 (Homo sapiens), …. inhibition, % at 16.5 µM; in the data active = inhibition above about 25%;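 note: 0% = vehicle with enzyme and substrate and 100% = no enzyme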
Target sequence (Q9ULH1 325-724 limits assumed): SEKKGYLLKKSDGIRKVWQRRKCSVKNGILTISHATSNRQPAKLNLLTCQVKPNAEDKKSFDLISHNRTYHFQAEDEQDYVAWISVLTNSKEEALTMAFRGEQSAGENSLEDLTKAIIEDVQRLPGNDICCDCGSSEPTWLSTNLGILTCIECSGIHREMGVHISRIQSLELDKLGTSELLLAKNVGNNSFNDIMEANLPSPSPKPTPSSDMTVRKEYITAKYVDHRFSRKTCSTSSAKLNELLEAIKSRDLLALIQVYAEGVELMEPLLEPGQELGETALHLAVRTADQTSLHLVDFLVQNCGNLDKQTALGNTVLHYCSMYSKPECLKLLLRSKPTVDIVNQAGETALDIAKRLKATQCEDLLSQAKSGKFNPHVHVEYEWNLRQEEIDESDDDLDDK
ARFGAP1 inhibitor: inhibitors of rat ARFGAP1 GAP activity, primary screen, biochemical, fluorescence polarization, GDP tracer; ADP-ribosylation factor GTPase-activating protein 1 (Rattus norvegicus), Q62848; Arfgap1-stimulated ARF1 GTP hydrolysis, GDP FP detection; inhibition, % at 16.5 µM; hit rate 0.26% among 360,000; AID 651572, 2012;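 active = inhibition above a per-plate limit, mean inhibition of low control wells plus 3 SD, cut at about 25% in these data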;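 note: 0% = DMSO wells with enzyme and 100% = wells lacking Arfgap1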
Target sequence (Q62848 1-136 limits assumed): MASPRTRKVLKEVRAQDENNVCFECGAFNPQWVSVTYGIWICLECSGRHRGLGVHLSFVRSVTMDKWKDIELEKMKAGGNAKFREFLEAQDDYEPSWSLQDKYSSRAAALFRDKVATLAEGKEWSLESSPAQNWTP
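Material: rat Arfgap1 catalytic domain, aa 1-136; also added: human ARF1(Δ1-17)-GTP substrate; compound dosing: one concentration, 16.5 µM, DMSO 1.26%; incubation: GTP hydrolysis reaction 2 h at 25 °C; measured by: Tracer-displacement fluorescence polarization with EDTA stop, 620/688 nm; evaluation: % inhibition from polarization; repeats: one replicate per compound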
TDP2 absorb: human TDP2 enzyme inhibitors, primary screen, biochemical, epi absorbance, recombinant enzyme | Tyrosyl-DNA phosphodiesterase 2 (Homo sapiens), O95551 | T5PNP hydrolysis, p-nitrophenol absorbance 415 nm | inhibition, % at 12.8 µM | hit rate 0.34% among 370,000 | AID 720702, 2013;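 active = inhibition above the mean of all tested compounds plus 3 SD, set per campaign, cut at about 25% in these data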;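 note: 0% = DMSO with enzyme and 100% = buffer with substrate but no TDP2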
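Evaluation: % inhibition relative to enzyme-containing and enzyme-free wells. Material: recombinant human TDP2. Benchmarks: enzyme-free and DMSO wells. Timing: enzyme reaction with compound for 2 h at 37 °C. Compound dosing: 12.8 µM only. Measured by: p-Nitrophenol epi absorbance. Reagent: T5PNP substrate at 5 mM, a TopII-DNA adduct mimic. Replication: single well per compound.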
MBD2 DNA inh: inhibitors of MBD2 binding to methylated DNA, primary screen, biochemical, TR-FRET, DNA-binding domain, human | MBD2 binding to methylated oligonucleotide | inhibition, % at 4.4 µM | hit rate 0.31% among 370,000 | AID 686964, 2013; in the data active = inhibition above about 13%
IN multimer act: HIV-1 IN multimer formation enhancers, counter-screen for LEDGF/p75 integration inhibitor project, biochemical, TR-FRET; activation, % at 7.7 µM; AID 1053131, 2014; TR-FRET HIV-1 integrase multimerization; hit rate 17% among 2,000; shares compounds with LEDGF integ inh; in the data active = activation above about 8.9%
TR-FRET interf: TR-FRET optical interference artefacts, confirmation, artefact control for LEDGF/p75-dependent integration inhibitor project, biochemical, HIV-1 IN multimerization. shares compounds with LEDGF integ inh. TR-FRET optical interference counterscreen. inhibition, % at 7.7 µM. 2,000 tested, under 10 active. AID 1053135, 2014;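 active = inhibition above the mean over all tested compounds plus 3 SD, which no compound reached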;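 note: 0% = integrase with antibodies and DMSO and 100% = antibodies without integrase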
LEDGF integ conf: inhibitors of HIV-1 IN-LEDGF/p75 DNA integration, confirmation, biochemical, TR-FRET; shares compounds with LEDGF integ inh; TR-FRET LEDGF/p75-dependent HIV-1 integration; inhibition, % at 3.7 µM; hit rate 36% among 2,000; AID 1053136, 2014; in the data active = inhibition above about 14%
* marks the source's active call; other numbers are inactive results; / = no result given.

SMILES	LEDGF integ inh	UHRF1 MBD2 ctr	ASAP1 GAP inh	ARFGAP1 inhibitor	TDP2 absorb	MBD2 DNA inh	IN multimer act	TR-FRET interf	LEDGF integ conf
COC(=O)[C@]12CCCCC=C1N(Cc1ccc(OC)cc1)C(=O)[C@@H]2CC(=O)NCc1cccs1	-2	1	/	/	-7	2	/	/	/
O=c1cc(-c2ccc(O)cc2)oc2cc(O)c(C3OC(CO)C(O)C(O)C3O)c(O)c12 (centres undefined)	21*	-5	0	-6	5	-5	30*	-151	48*
CNC(=O)c1ccc(CN(C)CC(=O)Nc2ccccc2C(=O)NC2CC2)cc1	75*	2	10	10	5	-1	-1	4	-2
C=CCn1c(C)cc(C(=O)Cn2ncc(Cl)c(Cl)c2=O)c1C	26*	20	1	-4	0	7	26*	-92	39*
CC1=CC(C)(C)NC(=S)N1c1ccc(C)cc1	21*	7	-10	0	5	1	-2	8	4
COc1ccc(C(C#N)CC(=O)c2ccc(OCc3ccccc3)c(OC)c2)cc1OC (centres undefined)	60*	3	-1	7	-5	1	-2	8	-5
COc1ccc2c(c1)CCCN2C(=O)C1CCCN(S(=O)(=O)c2cc(OC)ccc2OC)C1 (centres undefined)	1	-2	/	/	-3	-6	/	/	/
O=C(CSc1nnc(Cc2cccs2)n1C1CCCCC1)N1CCCc2ccccc21	14*	-2	-8	4	2	-4	1	-3	3
COCN(C#N)c1nc(OC)nc(OC)n1	1	3	2	3	2	3	/	/	/
O=C1SC(SCc2ccccc2)=N/C1=C\c1ccco1	26*	29*	1	5	14	9	0	0	1
O=C(NCc1n[nH]c(=S)n1-c1ccccc1)c1ccco1	15*	1	3	-2	7	8	0	2	-8
C=C(O[C@H]1[C@H](O)CC=C(C(=O)O)[C@@H]1O)C(=O)O	1	2	/	/	-1	1	/	/	/
O=C(Cc1cccs1)N(Cc1ccco1)C1(C(=O)NC2CCCCC2)CCCCC1	0	-2	-6	-5	14	-6	/	/	/
CC(=O)N1CCc2cc(Br)c(S(=O)(=O)CCC(=O)N3CCN(c4ccccn4)CC3)cc21	-1	0	/	/	1	-1	/	/	/
Cc1nn(-c2cccc(Cl)c2)c2c1C(c1ccncc1)C(C#N)=C(N)O2 (centres undefined)	0	3	0	-3	22	-2	/	/	/
c1ccc(Cn2c(-c3ccccc3)nc3nc4ccccc4nc32)cc1	0	2	2	12	5	3	/	/	/
NNc1ccc([N+](=O)[O-])c2[nH][nH]c(=O)c12	19*	40*	-15	-15	5	5	35*	-176	44*
COc1c2ccoc2cc2oc(C)cc(=O)c12	4	-3	2	0	-13	-6	/	/	/
Cc1cc(=O)cc(C)n1-c1ccc(O)cc1	2	-1	6	-15	-6	1	/	/	/
Cc1nc2ccc(NC(=O)c3cc(F)cc(F)c3)cc2c(=O)[nH]1	-2	-1	/	/	0	0	/	/	/
C[C@@]12C(=O)N(c3cccc(Cl)c3)C(=O)N1[C@@H]1c3ccccc3OC[C@@H]1[C@H]2c1ccccc1	34*	0	2	4	4	4	1	-6	1
O=C(CCC(=O)Nc1ccc(F)cc1)N/N=C/c1ccc(O)cc1	-3	1	4	8	-1	0	/	/	/
Cc1cc2c(c(=O)o1)C(c1ccc([N+](=O)[O-])o1)C(C#N)=C(N)O2 (centres undefined)	15*	11	3	-7	6	-4	4	-21	9
CCOC(=O)c1ccc(CC(=O)c2ccc(O)c(O)c2O)o1	74*	24*	0	0	-6	4	5	-25	58*
COC(=O)\C(C(C)=O)=C(/C=C/C=C/N(C)C)N(C)C	34*	13	-12	-18	13	0	1	-5	10
SMILES	LEDGF integ inh	UHRF1 MBD2 ctr	ASAP1 GAP inh	ARFGAP1 inhibitor	TDP2 absorb	MBD2 DNA inh	IN multimer act	TR-FRET interf	LEDGF integ conf
NNC(=O)c1cc(O)c(O)c(O)c1	61*	29*	-10	-5	-1	10	39*	-197	63*
Cc1ccc(C)c(Nc2ccc(C(=O)NCCc3ccccc3)cn2)c1	37*	-1	-3	-3	7	-3	1	-5	9
O=C1NC(=S)N(C(=O)c2ccc(F)cc2)/C1=C/c1ccccc1	4	-5	7	-4	-1	0	/	/	/
COC(=O)[C@]12C[C@H](CC(=O)NCc3cccc(C(F)(F)F)c3)C(=O)N(Cc3cccc4ccccc34)C1=C[C@H](C(C)C)O[C@@H]2C1CC1	-2	-1	/	/	-14	2	/	/	/
Cc1cc(C)c2nc(NNC(=O)c3ccc(S(=O)(=O)N4CCCC(C)C4)cc3)sc2c1 (centres undefined)	10	-2	8	14	1	1	/	/	/
CC(C)(O)CNC(=O)C(Cc1ccccc1)N1C(=O)c2ccccc2C1=O (centres undefined)	77*	10	14	-1	-6	3	0	0	-6
Cc1c2ccccc2nc2c(F)c(NCCO)c(F)c(F)c12	14*	-16	-3	-11	13	-10	5	-19	3
C=CCNC(=S)N/N=C(\C)c1ccc(OC)cc1	16*	27*	6	5	-2	10	1	-4	-10

Screening results as filed in PubChem BioAssay.
